Results on 27 molecules are retold here after paper PMC4492447 (Journal of medicinal chemistry, 2012).

For data set [1] the following is noted: SD rats, 2–3 h postdose; cited from earlier work.
Data set [2] has as its target T1, CB1 (Homo sapiens, UniProt P21554). Type of data set: cell-based.
The next data set deals with MDCK-mdr1 cells. Put plainly: MDCK-mdr1 permeability assay. Type of data set: in vitro ADME, canine. To be noted: apical to basal, 10 μM, 1 h at 37 °C. In outline:
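MDCK cells transfected with human MDR1 grown on filters for 4 days to confluence in DMEM/F12 with 10% FBS and antibiotics. Test compound added apically in HBSS with 25 mM D-glucose, HEPES-buffered to pH 7.4. Apical and basal samples collected, dried under nitrogen, and quantified by LC-MS/MS in MRM mode. Percent transfer apical to basal reported; mean of 2–3 measurements.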

A short description of data set [3]: pharmacokinetic evaluation in vivo, plasma and brain levels after oral dosing. On the set-up: species or system Sprague–Dawley rats.
Data set [4] in a line: metabolic stability in human hepatic S9 fraction. The class given is in vitro ADME. The essentials:
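Pooled mixed-gender human hepatic S9 at 1 mg/mL, test compound at 10 μM final. Buffer: 50 mM potassium phosphate pH 7.4, 3 mM MgCl2, NADPH-regenerating system (1 mM NADP, 5 mM glucose-6-phosphate, 1 unit/mL G6PDH). Triplicates sampled at 0, 15, 30, 60, 120 min. Stopped with 3 vol acetonitrile; LC-MS/MS against standard curves in blank matrix. Read-out is percent remaining.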

The target in data set [5] is T1, CB1. The class given is binding. The conditions noted are these: selectivity, [3H]CP55940 displacement.

T1 sequence (P21554 whole entry): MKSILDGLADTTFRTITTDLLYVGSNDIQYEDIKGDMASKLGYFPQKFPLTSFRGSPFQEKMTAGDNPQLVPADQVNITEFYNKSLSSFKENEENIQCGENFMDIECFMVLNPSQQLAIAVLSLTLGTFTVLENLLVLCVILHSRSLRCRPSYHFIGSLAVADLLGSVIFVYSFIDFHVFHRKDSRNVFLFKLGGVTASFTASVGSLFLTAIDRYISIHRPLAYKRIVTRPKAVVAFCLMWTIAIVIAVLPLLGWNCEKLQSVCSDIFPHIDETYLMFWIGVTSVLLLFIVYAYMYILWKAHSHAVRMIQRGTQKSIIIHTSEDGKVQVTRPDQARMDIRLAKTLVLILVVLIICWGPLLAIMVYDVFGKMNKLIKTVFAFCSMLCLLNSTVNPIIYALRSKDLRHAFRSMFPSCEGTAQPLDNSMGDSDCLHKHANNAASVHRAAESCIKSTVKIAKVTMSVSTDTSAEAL

On to `CCNC1(C(N)=O)CCN(c2ncnc3c2nc(-c2ccccc2Cl)n3-c2ccc(Cl)cc2)CC1` [Compound 2, otenabant], for which, in data set [1], the brain exposure was ~33%.

On CB1 [2], `CC(C)(C)OC(=O)NC1(c2ccccc2)CCN(c2ncnc3c2nc(-c2ccccc2Cl)n3-c2ccc(Cl)cc2)CC1` [Compound 10, tert-Butyl N-{1-[8-(2-chlorophenyl)-9-(4-chlorophenyl)-9H-purin-6-yl]-4-phenylpiperidin-4-yl}carbamate] displayed a Kb of 0.0039 µM. The “MDCK-mdr1 A to B” value in the data set with MDCK-mdr1 cells was <1%.

In the case of `NC1(c2ccccc2)CCN(c2ncnc3c2nc(-c2ccccc2Cl)n3-c2ccc(Cl)cc2)CC1` [Compound 11, 1-[8-(2-Chlorophenyl)-9-(4-chlorophenyl)-9H-purin-6-yl]-4-phe-nylpiperidin-4-amine], the Kb on CB1 [2] came out at 0.0159 µM. For the same molecule, the “MDCK-mdr1 A to B” value in the data set on MDCK-mdr1 cells was <1%.

As to `CS(=O)(=O)NC1(c2ccccc2)CCN(c2ncnc3c2nc(-c2ccccc2Cl)n3-c2ccc(Cl)cc2)CC1` [Compound 12, N-{1-[8-(2-Chlorophenyl)-9-(4-chlorophenyl)-9H-purin-6-yl]-4-phenylpiperidin-4-yl}methanesulfonamide], the “MDCK-mdr1 A to B” value with MDCK-mdr1 cells is <1%. Moreover, in data set [3] (SD rats, 10 mg/kg oral), the “brain penetration (in words)” value is recorded as “limited brain penetration” and the “time post dose of maximum concentration” value is on record as 240 min. Besides, in data set [3] (oral dosing in rats, 10 mg/kg), the “clearance (in words)” value was “favorable clearance” and the “oral absorption (in words)” value is recorded as “excellent oral absorption”.

On to `CC(C)(C)NC(=O)NC1(c2ccccc2)CCN(c2ncnc3c2nc(-c2ccccc2Cl)n3-c2ccc(Cl)cc2)CC1` [Compound 13a, 3-tert-Butyl-1-{1-[8-(2-chlorophenyl)-9-(4-chlorophenyl)-9H-purin-6-yl]-4-phenylpiperidin-4-yl}urea], for which the Kb at CB1 [2] was determined as 0.0192 µM. In addition, in the data set with MDCK-mdr1 cells, the “MDCK-mdr1 A to B” value is reported as <1%. The “metabolism in S9 fraction (in words)” value in data set [4] is “significant metabolism”.

`CCNC(=O)NC1(c2ccccc2)CCN(c2ncnc3c2nc(-c2ccccc2Cl)n3-c2ccc(Cl)cc2)CC1` [Compound 13b, 1-{1-[8-(2-Chlorophenyl)-9-(4-chlorophenyl)-9H-purin-6-yl]-4-phenylpiperidin-4-yl}-3-ethylurea] had a Kb on CB1 [2] of 0.443 µM.

In turn, `CCCCNC(=O)NC1(c2ccccc2)CCN(c2ncnc3c2nc(-c2ccccc2Cl)n3-c2ccc(Cl)cc2)CC1` [Compound 13e, 3-Butyl-1-{1-[8-(2-chlorophenyl)-9-(4-chlorophenyl)-9H-purin-6-yl]-4-phenylpiperidin-4-yl}urea] showed a Kb on CB1 [2] of 0.062 µM.

The molecule `CCOC(=O)CNC(=O)NC1(c2ccccc2)CCN(c2ncnc3c2nc(-c2ccccc2Cl)n3-c2ccc(Cl)cc2)CC1` [Compound 13f, Ethyl 2-[({1-[8-(2-chlorophenyl)-9-(4-chlorophenyl)-9H-purin-6-yl]-4-phenylpiperidin-4-yl}carbamoyl)amino]acetate] had a Kb on CB1 [2] of 0.171 µM.

In turn, `O=C(NC1CCCCC1)NC1(c2ccccc2)CCN(c2ncnc3c2nc(-c2ccccc2Cl)n3-c2ccc(Cl)cc2)CC1` [Compound 13g, 3-{1-[8-(2-Chlorophenyl)-9-(4-chlorophenyl)-9H-purin-6-yl]-4-phenylpiperidin-4-yl}-1-cyclohexylurea] came in with a Kb at CB1 [2] of 0.199 µM.

As for `Clc1ccc(-n2c(-c3ccccc3Cl)nc3c(NC4CCNCC4)ncnc32)cc1` [Compound 14b, 8-(2-Chlorophenyl)-9-(4-chlorophenyl)-N-(piperidin-4-yl)-9H-purin-6-amine], the Kb on CB1 [2] is 5.71 µM.

Take `CCNC(=O)N1CCC(Nc2ncnc3c2nc(-c2ccccc2Cl)n3-c2ccc(Cl)cc2)CC1` [Compound 14c, 4-{[8-(2-Chlorophenyl)-9-(4-chlorophenyl)-9H-purin-6-yl]amino}-N-ethylpiperidine-1-carboxamide]: the Kb on CB1 [2] turned out to be 1.15 µM.

Turning to `CC(C)NC(=O)N1CCC(Nc2ncnc3c2nc(-c2ccccc2Cl)n3-c2ccc(Cl)cc2)CC1` [Compound 14d, 4-{[8-(2-Chlorophenyl)-9-(4-chlorophenyl)-9H-purin-6-yl]amino}-N-(propan-2-yl)piperidine-1-carboxamide], the Kb on CB1 [2] amounted to 0.495 µM.

For `CCCNC(=O)N1CCC(Nc2ncnc3c2nc(-c2ccccc2Cl)n3-c2ccc(Cl)cc2)CC1` [Compound 14e, 4-{[8-(2-Chlorophenyl)-9-(4-chlorophenyl)-9H-purin-6-yl]amino}-N-propylpiperidine-1-carboxamide], the Kb at CB1 [2] was 1.96 µM.

Take `CCCCNC(=O)N1CCC(Nc2ncnc3c2nc(-c2ccccc2Cl)n3-c2ccc(Cl)cc2)CC1` [Compound 14f, N-Butyl-4-{[8-(2-chlorophenyl)-9-(4-chlorophenyl)-9H-purin-6-yl]amino}piperidine-1-carboxamide]: at CB1 [5], the “CB2/CB1 Ki ratio” value is >5.

In the case of `CS(=O)(=O)N1CCC(Nc2ncnc3c2nc(-c2ccccc2Cl)n3-c2ccc(Cl)cc2)CC1` [Compound 14g, 8-(2-Chlorophenyl)-9-(4-chlorophenyl)-N-(1-methanesulfonylpiperidin-4-yl)-9H-purin-6-amine], the Kb on CB1 [2] amounted to 1.65 µM.

The molecule `CCNC(=O)N1CCC[C@@H](Nc2ncnc3c2nc(-c2ccccc2Cl)n3-c2ccc(Cl)cc2)C1` [Compound 15c, (3R)-3-{[8-(2-Chlorophenyl)-9-(4-chlorophenyl)-9H-purin-6-yl]-amino}-N-ethylpiperidine-1-carboxamide] showed a Kb at CB1 [2] of 1.5 µM.

Consider `CC(=O)N1CCC[C@@H](Nc2ncnc3c2nc(-c2ccccc2Cl)n3-c2ccc(Cl)cc2)C1` [Compound 15d, 1-[(3R)-3-{[8-(2-Chlorophenyl)-9-(4-chlorophenyl)-9H-purin-6-yl]-amino}piperidin-1-yl]ethan-1-one], for which the Kb on CB1 [2] amounted to 0.92 µM.

`CS(=O)(=O)N1CCC[C@@H](Nc2ncnc3c2nc(-c2ccccc2Cl)n3-c2ccc(Cl)cc2)C1` [Compound 15e, 8-(2-Chlorophenyl)-9-(4-chlorophenyl)-N-[(3R)-1-methanesulfonylpiperidin-3-yl]-9H-purin-6-amine]: at CB1 [2], the Kb was determined as 0.346 µM.

For `CCNC(=O)N1CCC[C@H](Nc2ncnc3c2nc(-c2ccccc2Cl)n3-c2ccc(Cl)cc2)C1` [Compound 16c, (3S)-3-{[8-(2-Chlorophenyl)-9-(4-chlorophenyl)-9H-purin-6-yl]-amino}-N-ethylpiperidine-1-carboxamide], the Kb on CB1 [2] worked out at 1.15 µM.

At CB1 [2], `CC(=O)N1CCC[C@H](Nc2ncnc3c2nc(-c2ccccc2Cl)n3-c2ccc(Cl)cc2)C1` [Compound 16d, 1-[(3S)-3-{[8-(2-Chlorophenyl)-9-(4-chlorophenyl)-9H-purin-6-yl]-amino}piperidin-1-yl]ethan-1-one] had a Kb of 4.45 µM.

Regarding `CS(=O)(=O)N1CCC[C@H](Nc2ncnc3c2nc(-c2ccccc2Cl)n3-c2ccc(Cl)cc2)C1` [Compound 16e, 8-(2-Chlorophenyl)-9-(4-chlorophenyl)-N-[(3S)-1-methanesulfonylpiperidin-3-yl]-9H-purin-6-amine], the Kb at CB1 [2] turned out to be 6.04 µM.

In turn, `CCNC(=O)NC1CCN(c2ncnc3c2nc(-c2ccccc2Cl)n3-c2ccc(Cl)cc2)CC1` [Compound 17c, 1-{1-[8-(2-Chlorophenyl)-9-(4-chlorophenyl)-9H-purin-6-yl]-piperidin-4-yl}-3-ethylurea] returned a Kb at CB1 [2] of 0.149 µM.

In turn, `CC(C)NC(=O)NC1CCN(c2ncnc3c2nc(-c2ccccc2Cl)n3-c2ccc(Cl)cc2)CC1` [Compound 17d, 1-{1-[8-(2-Chlorophenyl)-9-(4-chlorophenyl)-9H-purin-6-yl]-piperidin-4-yl}-3-(propan-2-yl)urea] came in with a Kb on CB1 [2] of 0.133 µM.

`CCCNC(=O)NC1CCN(c2ncnc3c2nc(-c2ccccc2Cl)n3-c2ccc(Cl)cc2)CC1` [Compound 17e, 1-{1-[8-(2-chlorophenyl)-9-(4-chlorophenyl)-9H-purin-6-yl]-piperidin-4-yl}-3-propylurea]: the Kb at CB1 [2] came out at 0.132 µM.

With `CCCCNC(=O)NC1CCN(c2ncnc3c2nc(-c2ccccc2Cl)n3-c2ccc(Cl)cc2)CC1` [Compound 17f, 3-Butyl-1-{1-[8-(2-chlorophenyl)-9-(4-chlorophenyl)-9H-purin-6-yl]piperidin-4-yl}urea], the Kb on CB1 [2] is 0.049 µM.

Molecule `CC(=O)NC1CCN(c2ncnc3c2nc(-c2ccccc2Cl)n3-c2ccc(Cl)cc2)CC1` [Compound 17g, N-{1-[8-(2-Chlorophenyl)-9-(4-chlorophenyl)-9H-purin-6-yl]-piperidin-4-yl}acetamide] gave a Kb at CB1 [2] of 0.631 µM.

For the molecule `CS(=O)(=O)NC1CCN(c2ncnc3c2nc(-c2ccccc2Cl)n3-c2ccc(Cl)cc2)CC1` [Compound 17h, N-{1-[8-(2-Chlorophenyl)-9-(4-chlorophenyl)-9H-purin-6-yl]-piperidin-4-yl}methanesulfonamide], the Kb at CB1 [2] came to 0.071 µM.
